The test system of data set [1] is Mus musculus. The data set can be described thus: Anticonvulsant activity in Kunming mouse assessed as protection against maximal electric shock-induced seizures at 300 mg/kg, ip measured after 4 hrs. The arrangement: dose 300 mg/kg. It counts as functional, organism-based. The method in brief:
(§1)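 KunMing mice (18–22 g), compounds dissolved in DMSO, given i.p. at 30, 100 and 300 mg/kg, three mice per dose. Current applied through corneal electrodes for 0.2 s at 0.5 h and 4 h after dosing. Protection is abolition of tonic hind-leg extension, scored as protected/tested.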

Data set [2] deals with Mus musculus. The data set can be described thus: Anticonvulsant activity in Kunming mouse assessed as protection against maximal electric shock-induced seizures at 30 mg/kg, ip measured after 0.5 hrs. The arrangement: dose 30 mg/kg. It counts as functional, organism-based. The method, boiled down:
as §1

For data set [3], the system named is Mus musculus. The data set can be described thus: Anticonvulsant activity in Kunming mouse assessed as protection against maximal electric shock-induced seizures at 100 mg/kg, ip measured after 4 hrs. It counts as functional, organism-based. The arrangement: dose 100 mg/kg. The method, boiled down: as §1
In data set [4] the test system is Mus musculus. The data set can be described thus: Anticonvulsant activity in Kunming mouse assessed as protection against maximal electric shock-induced seizures at 30 mg/kg, ip measured after 4 hrs. In kind it is functional, organism-based. The arrangement: dose 30 mg/kg. The method in brief:
as §1

In data set [5] the test system is Mus musculus. The data set can be described thus: Anticonvulsant activity in Kunming mouse assessed as protection against maximal electric shock-induced seizures at 300 mg/kg, ip measured after 0.5 hrs. In kind it is functional, organism-based. The arrangement: dose 300 mg/kg. The method, boiled down: as §1
Data set [6] has as its system Mus musculus. The data set can be described thus: Anticonvulsant activity in Kunming mouse assessed as protection against maximal electric shock-induced seizures at 100 mg/kg, ip measured after 0.5 hrs. The arrangement: dose 100 mg/kg. It counts as functional, organism-based. The method in brief: as §1
Data set [7] deals with Mus musculus. The data set can be described thus: Neurotoxicity in Kunming mouse at 100 mg/kg, ip after 4 hrs. The arrangement: dose 100 mg/kg, route intraperitoneal. In kind it is toxicity, organism-based. Particulars: in vivo. The method in brief: (§2)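 Rotarod neurotoxicity in KunMing mice (18–22 g) trained on a 3.2 cm diameter rod at 10 rpm. Compounds in DMSO were given i.p. at 30, 100 and 300 mg/kg, three mice per dose, and tested at 0.5 h and 4 h after dosing.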

For data set [8], the system named is Mus musculus. The data set can be described thus: Neurotoxicity in Kunming mouse at 100 mg/kg, ip after 0.5 hrs. It counts as toxicity, organism-based. The arrangement: dose 100 mg/kg, route intraperitoneal. Particulars: in vivo. The method, boiled down: as §2
A short description of data set [9]: Neurotoxicity in ip dosed Kunming mouse by rotarod test. In kind it is toxicity, organism-based. As to conditions: in vivo. The method in brief: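 Phase-II rotarod test in KunMing mice trained on a 3.2 cm rod at 10 rpm, DMSO vehicle. Groups of 10 mice got graded i.p. doses until at least three points fell within 10–90% minimal neurotoxicity, giving the median toxic dose.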
Background: Falling from the rotarod earlier than controls is read as motor impairment.

Data set [10] is filed under the species Mus musculus. The data set can be described thus: Protective index, ratio of TD50 for neurotoxicity in Kunming mouse to ED50 for inhibition of MES-induced seizures in Kunming mouse. In kind it is functional.
The test system of data set [11] is Mus musculus. The data set can be described thus: Neurotoxicity in Kunming mouse at 300 mg/kg, ip after 4 hrs. In kind it is toxicity, organism-based. The arrangement: dose 300 mg/kg, route intraperitoneal. Particulars: in vivo. The method, boiled down: as §2
Data set [12] deals with Mus musculus. The data set can be described thus: Anticonvulsant activity against maximal electric shock-induced seizures in ip dosed Kunming mouse assessed as median effective dose. In kind it is functional. The method in brief:
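Phase-II MES test in KunMing mice (18–22 g), DMSO vehicle, corneal electrode stimulus 0.2 s. Groups of 10 mice got a range of i.p. doses until at least three points fell within 10–90% seizure protection, giving the median effective dose. Endpoint is abolition of tonic hind-leg extension.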

The test system of data set [13] is Mus musculus. The data set can be described thus: Neurotoxicity in Kunming mouse at 300 mg/kg, ip after 0.5 hrs. In kind it is toxicity, organism-based. The arrangement: dose 300 mg/kg, route intraperitoneal. Particulars: in vivo. The method in brief:
as §2

In general, TD50 refers to the 50% point of the dose-response relation for the toxic effect studied. Lower therefore signals greater toxicity. As a reminder, the ED50 is the dose that gives a 50% effect, or the effect in half of the subjects.

Calls of active or inactive are those of the source. The rule behind the calls is not given here.

For the compound `O=C1CC(c2ccccc2)n2c(nc3ccccc32)N1` (centres undefined), the result in the data set on Mus musculus [1], with Mus musculus [2], in the data set with Mus musculus [3], in the data set on Mus musculus [4], with Mus musculus [5] and in the data set with Mus musculus [6] was inactive.

With `O=C1CC(c2ccc(Cl)cc2Cl)n2ncnc2N1` (centres undefined), the outcome with Mus musculus [1], in the data set with Mus musculus [2], in the data set with Mus musculus [3], in the data set on Mus musculus [4], with Mus musculus [5] and in the data set with Mus musculus [6] was inactive.

For `O=C1CC(c2ccccc2F)n2c(nc3ccccc32)N1` (centres undefined), the result in the data set with Mus musculus [1], in the data set with Mus musculus [2], with Mus musculus [3], with Mus musculus [4], in the data set on Mus musculus [5] and in the data set with Mus musculus [6] was inactive.

For the compound `O=C1CC(c2ccccc2)n2ncnc2N1Cc1ccccc1` (centres undefined), the result in the data set with Mus musculus [1], with Mus musculus [2], in the data set with Mus musculus [3] and with Mus musculus [4] was inactive.

With `O=C1CC(c2ccccc2Cl)n2ncnc2N1` (centres undefined), the result in the data set with Mus musculus [1], with Mus musculus [3] and with Mus musculus [4] was inactive. Further, the Activity entry in the data set with Mus musculus [7], in the data set on Mus musculus [8] and in the data set on Mus musculus [11] was “Non-toxic” each time. The result with Mus musculus [2], in the data set on Mus musculus [5] and in the data set with Mus musculus [6] was Active. In addition, in data set [9], the TD50 was found to be 465 mg/kg. Besides, the “Ratio TD50/ED50” value in the data set listed under Mus musculus [10] is listed as 18.2. The ED50 in the data set on Mus musculus [12] was determined as 25.5 mg/kg.

Regarding `CCCCCCN1C(=O)CC(c2ccccc2)n2ncnc21` (centres undefined), the outcome with Mus musculus [1], in the data set with Mus musculus [2], in the data set on Mus musculus [3] and with Mus musculus [4] was inactive.

Regarding `O=C1CC(c2ccccc2F)n2nccc2N1` (centres undefined), the outcome in the data set on Mus musculus [1], in the data set on Mus musculus [3] and in the data set with Mus musculus [4] was inactive. The Activity entry is on record as “Non-toxic” with Mus musculus [7], “Toxic” in the data set with Mus musculus [13] and “Non-toxic” in the data set with Mus musculus [11]. Further, the outcome with Mus musculus [5] and in the data set on Mus musculus [6] was Active. Besides, in data set [9], the TD50 was determined as 118 mg/kg. In addition, the “Ratio TD50/ED50” value in the data set listed under Mus musculus [10] came to 2.5. For the same compound, in the data set on Mus musculus [12], the 50% effective dose (ED50) stood at 47.3 mg/kg.

`O=C1CC(c2ccccc2Br)n2c(nc3ccccc32)N1` (centres undefined): the outcome in the data set on Mus musculus [1], in the data set with Mus musculus [2], with Mus musculus [3], with Mus musculus [4], in the data set on Mus musculus [5] and in the data set on Mus musculus [6] was inactive.

In the case of `O=C1CC(c2ccccc2Cl)n2c(nc3ccccc32)N1` (centres undefined), the result with Mus musculus [1], in the data set on Mus musculus [2], in the data set with Mus musculus [3], with Mus musculus [4], with Mus musculus [5] and in the data set with Mus musculus [6] was inactive.

In the case of `O=C1CC(c2ccc(Br)cc2)n2ncnc2N1` (centres undefined), the result with Mus musculus [1], with Mus musculus [2], with Mus musculus [3], with Mus musculus [4] and in the data set on Mus musculus [6] was inactive.

For the compound `COc1ccccc1C1CC(=O)Nc2ncnn21` (centres undefined), the outcome in the data set with Mus musculus [1], in the data set on Mus musculus [2], in the data set on Mus musculus [3], in the data set with Mus musculus [4] and with Mus musculus [6] was inactive.

With `O=C1CC(c2ccccc2)n2ncnc2N1` (centres undefined), the result in the data set with Mus musculus [1], with Mus musculus [2], in the data set with Mus musculus [3] and with Mus musculus [4] was inactive. For the same compound, the Activity entry in the data set on Mus musculus [7], in the data set with Mus musculus [8] and in the data set on Mus musculus [11] was “Non-toxic” throughout. The outcome with Mus musculus [5] and in the data set with Mus musculus [6] was Active. Also, in data set [9], the TD50 amounted to 548 mg/kg. The “Ratio TD50/ED50” value in the data set filed under Mus musculus [10] is given as 10.5. Besides, the ED50 in the data set with Mus musculus [12] was 51.9 mg/kg.

For `O=C1CC(c2cccc(Cl)c2)n2ncnc2N1` (centres undefined), the outcome in the data set with Mus musculus [1], in the data set with Mus musculus [2], in the data set on Mus musculus [3] and in the data set with Mus musculus [4] was inactive. Besides, the Activity entry in the data set with Mus musculus [7], with Mus musculus [8] and with Mus musculus [11] was “Non-toxic” in each case. In addition, the outcome with Mus musculus [5] and with Mus musculus [6] was Active. Besides, the TD50 in data set [9] is 528 mg/kg. Besides, the “Ratio TD50/ED50” value in the data set listed under Mus musculus [10] is recorded as 11.2. Also, in the data set with Mus musculus [12], the ED50 came out at 47.3 mg/kg.

As for `O=C1CC(c2ccccc2Cl)n2ccnc2N1` (centres undefined), the result in the data set on Mus musculus [1], with Mus musculus [2], in the data set on Mus musculus [3] and in the data set on Mus musculus [4] was inactive. Besides, the outcome in the data set on Mus musculus [5] was Active.

For the compound `O=C1CC(c2cccc(F)c2)n2ncnc2N1` (centres undefined), the outcome in the data set on Mus musculus [1], in the data set on Mus musculus [2], in the data set on Mus musculus [3], in the data set on Mus musculus [4] and with Mus musculus [6] was inactive.

On to `COc1ccc(C2CC(=O)Nc3ncnn32)cc1` (centres undefined), for which the result with Mus musculus [1], in the data set on Mus musculus [2], with Mus musculus [3], in the data set with Mus musculus [4] and in the data set on Mus musculus [6] was inactive.

For `CN1C(=O)CC(c2ccccc2)n2ncnc21` (centres undefined), the result in the data set on Mus musculus [1], in the data set on Mus musculus [2], with Mus musculus [3] and with Mus musculus [4] was inactive. Also, the result in the data set with Mus musculus [5] was Active.

As for `O=C1CC(c2ccccc2F)n2ncnc2N1` (centres undefined), the outcome in the data set on Mus musculus [1], in the data set with Mus musculus [3] and with Mus musculus [4] was inactive. Also, the Activity entry with Mus musculus [7], with Mus musculus [8] and with Mus musculus [11] was “Non-toxic” in each case. Further, the outcome with Mus musculus [5] and in the data set on Mus musculus [6] was Active. The compound also showed a TD50 in data set [9] of 456 mg/kg. In addition, in the data set listed under Mus musculus [10], the “Ratio TD50/ED50” value is 14.4. Moreover, in the data set on Mus musculus [12], the 50% effective dose (ED50) amounted to 31.7 mg/kg.

On to `O=C1CC(c2ccccc2F)n2ccnc2N1` (centres undefined), for which the outcome with Mus musculus [1], in the data set with Mus musculus [2], with Mus musculus [3] and in the data set with Mus musculus [4] was inactive. Besides, the Activity result in the data set on Mus musculus [7], with Mus musculus [8] and in the data set with Mus musculus [11] was “Non-toxic” throughout. In addition, the result in the data set on Mus musculus [5] and in the data set with Mus musculus [6] was Active. Besides, the TD50 in data set [9] amounted to 387 mg/kg. Besides, the “Ratio TD50/ED50” value in the data set filed under Mus musculus [10] came to 4.4. Moreover, the ED50 in the data set with Mus musculus [12] is 88 mg/kg.

For `O=C1CC(c2ccccc2Br)n2ccnc2N1` (centres undefined), the outcome in the data set with Mus musculus [1], in the data set on Mus musculus [2], in the data set with Mus musculus [3] and with Mus musculus [4] was inactive. The outcome in the data set with Mus musculus [5] was Active.

Turning to `O=C1CC(c2ccc(Cl)cc2)n2ncnc2N1` (centres undefined), the result in the data set on Mus musculus [1], in the data set with Mus musculus [2], with Mus musculus [3] and with Mus musculus [4] was inactive. Further, in the data set with Mus musculus [5], the result was Active.

Regarding `O=C1CC(c2ccc(F)cc2)n2ncnc2N1` (centres undefined), the outcome in the data set with Mus musculus [1], in the data set with Mus musculus [2], in the data set on Mus musculus [3], in the data set with Mus musculus [4] and in the data set on Mus musculus [6] was inactive.

For `CCC1(c2ccccc2)C(=O)NC(=O)NC1=O` [PHENOBARBITAL], in the data set on Mus musculus [12], the ED50 came out at 21.8 mg/kg.

For the compound `Cc1ccc(C2CC(=O)Nc3ncnn32)cc1` (centres undefined), the result with Mus musculus [1], in the data set on Mus musculus [2], in the data set with Mus musculus [3] and with Mus musculus [4] was inactive. Moreover, the result in the data set on Mus musculus [5] was Active.

(Values after ChEMBL document CHEMBL1806414, “Synthesis and anticonvulsant activity of 7-phenyl-6,7-dihydro-[1,2,4]triazolo[1,5-a]pyrimidin-5(4H)-ones and their derivatives” (Eur J Med Chem, 2011).)
